From EPA's CvTdb concentration-time database

Columns and labels:
rat [1] = assay: concentration in lung after dosing; conditions: dosed: benzo[a]pyrene, inhalation, duration: 4 hr, F344
rat [2] = assay: concentration in plasma after dosing
human [3] = assay: concentration in blood after dosing; negative times count back from the end of exposure; conditions: inhalation
Procedure, shortened: (§1)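 Concentration-versus-time or amount-versus-time points were compiled from published in vivo toxicokinetic studies and from two structured collections. The studies were found by PubMed searching, classifier screening and manual review. Points were mostly digitised from plot screenshots with WebPlotDigitizer, otherwise copied from tables, and kept in the reported units. Dose, route, subject details and medium were curated by hand from each paper, and sampling and analytical methods follow each source and were often unreported.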

human [4] = assay: concentration in blood after dosing; conditions: dosed: tert-amyl methyl ether
Procedure, shortened: as §1

rat [5] = assay: concentration in expired air after dosing; conditions: dosed: 1,1,2-trichloroethane, 501 ppm, inhalation, duration: 6 hr
rat [6] = assay: concentration in expired air after dosing; conditions: dosed: 1,1,2-trichloroethane, 501 ppm, inhalation, duration: 6 hr; remark: listed apart in the source

Oc1ccc2cc3ccc4cccc5ccc(c2c1)c3c45 [9-hydroxy benzo[a]pyrene]
concentration in lung [ng/mL], rat [1]
Conditions | 0.1 mg/m^3, female | 0.1 mg/m^3, male | 1 mg/m^3, female | 1 mg/m^3, male | 2.5 mg/m^3, female | 2.5 mg/m^3, male
0.05 h | 0.389 | 0.387 | 11.8 | 4.34 | 23.9 | 21.7
1 h | 3.61 | 3.82 | 15.5 | 14.2 | 52.2 | 48.1
2 h | 0.814 | 1.62 | 14.6 | 4.36 | 12.3 | 8.15
4 h | 0.209 | 0.206 | 1.6 | 2.55 | 1.49 | 3.18

concentration in plasma [ng/mL], rat [2], dosed: benzo[a]pyrene, duration: 4 hr, F344
Conditions | 0.5 h | 1 h | 2 h | 4 h
0.1 mg/m^3, inhalation, female | 0.0614 | 0.243 | 0.122 | 0.00678
0.1 mg/m^3, inhalation, male | 0.1 | 0.302 | 0.102 | 0.0105
1 mg/m^3, inhalation, female | 0.339 | 5.95 | 0.303 | 0.00674
1 mg/m^3, inhalation, male | 0.606 | 8.58 | 0.97 | 0.00272
2.5 mg/m^3, inhalation, female | 4.93 | 29.3 | 5.63 | 0.276
2.5 mg/m^3, inhalation, male | 5.6 | 33.1 | 7.14 | 0.363

CN1CCCC1=O [N-methyl-2-pyrrolidone]
human [3], dosed: N-methyl-2-pyrrolidone, male
Conditions | concentration in blood [ng/mL]
0 h, 10 mg/m^3, duration: 8 hr | 470
0.8235 h, 53 mg/m^3, duration: 8 hr | 2010
0.9269 h, 80 mg/m^3, duration: 6 hr 10min | 942
0.9412 h, 10 mg/m^3, duration: 8 hr | 503
0.9412 h, 24 mg/m^3, duration: 8 hr | 701
0.986 h, 10 mg/m^3, duration: 6 hr 10min | 194
0.986 h, 40 mg/m^3, duration: 6 hr 10min | 412
1.824 h, 24 mg/m^3, duration: 8 hr | 492
1.824 h, 53 mg/m^3, duration: 8 hr | 1300
1.882 h, 10 mg/m^3, duration: 8 hr | 244
1.932 h, 10 mg/m^3, duration: 6 hr 10min | 153
1.932 h, 80 mg/m^3, duration: 6 hr 10min | 723
2.109 h, 40 mg/m^3, duration: 6 hr 10min | 346
3.765 h, 10 mg/m^3, duration: 8 hr | 139
3.765 h, 24 mg/m^3, duration: 8 hr | 277
3.765 h, 53 mg/m^3, duration: 8 hr | 757
3.823 h, 40 mg/m^3, duration: 6 hr 10min | 253
3.823 h, 80 mg/m^3, duration: 6 hr 10min | 516
4.06 h, 10 mg/m^3, duration: 6 hr 10min | 146
7.882 h, 53 mg/m^3, duration: 8 hr | 305
7.941 h, 24 mg/m^3, duration: 8 hr | 189
8 h, 10 mg/m^3, duration: 8 hr | 123
18.01 h, 80 mg/m^3, duration: 6 hr 10min | 92.6
18.25 h, 40 mg/m^3, duration: 6 hr 10min | 18.6
18.6 h, 10 mg/m^3, duration: 6 hr 10min | 55.7
19.88 h, 53 mg/m^3, duration: 8 hr | 91.4
19.94 h, 10 mg/m^3, duration: 8 hr | 85.9
19.94 h, 24 mg/m^3, duration: 8 hr | 63.9
145 s, 80 mg/m^3, duration: 6 hr 10min | 1530

human [3], dosed: N-methyl-2-pyrrolidone, male, during exposure
Conditions | concentration in blood [ng/mL]
-281 s, 40 mg/m^3, duration: 6 hr 10min | 645
-212 s, 24 mg/m^3, duration: 8 hr | 806
-212 s, 53 mg/m^3, duration: 8 hr | 2610
-68 s, 10 mg/m^3, duration: 6 hr 10min | 308
-4.118 h, 53 mg/m^3, duration: 8 hr | 1610
-4 h, 10 mg/m^3, duration: 8 hr | 342
-4 h, 24 mg/m^3, duration: 8 hr | 971
-3.211 h, 80 mg/m^3, duration: 6 hr 10min | 963
-3.034 h, 10 mg/m^3, duration: 6 hr 10min | 182
-3.034 h, 40 mg/m^3, duration: 6 hr 10min | 449

CCC(C)(C)OC [tert-amyl methyl ether]
human [4], inhalation, duration: 4 hr
Conditions | concentration in blood [nM]
0 h, 3.8 ppm | 589
2.022 h, 3.8 ppm | 208
2.034 h, 38.4 ppm | 1350
3.985 h, 38.4 ppm | 801
4.008 h, 3.8 ppm | 139
6.018 h, 38.4 ppm | 611
6.02 h, 3.8 ppm | 111
7.969 h, 38.4 ppm | 438
9.976 h, 38.4 ppm | 225
10.01 h, 3.8 ppm | 85
12.01 h, 38.4 ppm | 183
12.05 h, 3.8 ppm | 73.7
99 s, 38.4 ppm | 4500

human [4], oral
Conditions | concentration in blood [nM]
1.016 h, 15 mg | 145
1.043 h, 5 mg | 60.8
2.059 h, 15 mg | 70.2
2.113 h, 5 mg | 29.4
3.073 h, 5 mg | 13.9
4.009 h, 15 mg | 33
4.034 h, 5 mg | 9.2
6.041 h, 15 mg | 19.9
6.064 h, 5 mg | 6.34
8.046 h, 15 mg | 16.9
8.067 h, 5 mg | 3.85
9.995 h, 15 mg | 9.91
10.04 h, 5 mg | 3.13
12 h, 15 mg | 4.16

human [3], dosed: tert-amyl methyl ether, 15 ppm, duration: 4 hr, male
Conditions | concentration in blood [nM]
0.7676 h | 2300
1.198 h | 1900
2.571 h | 1140
7.198 h | 344
19.78 h | 86.8
338 s | 4220

human [3], dosed: tert-amyl methyl ether, 15 ppm, duration: 4 hr, male, during exposure
Conditions | concentration in blood [nM]
-4 h | 6.05
-3.022 h | 1710
-1.895 h | 3490
-0.981 h | 3580

CCCCOCCO [2-butoxyethanol]
human [3], dosed: 2-butoxyethanol, 20 ppm, duration: 2 hr
Conditions | concentration in blood [nM]
0.1474 h | 4330
0.3298 h | 3310
0.4842 h | 3420
0.6526 h | 2200
1.004 h | 1410
1.326 h | 1000
1.663 h | 1090
1.986 h | 987
25 s | 7200
227 s | 4220

human [3], dosed: 2-butoxyethanol, 20 ppm, duration: 2 hr, during exposure
Conditions | concentration in blood [nM]
-1.916 h | 2830
-1.832 h | 2770
-1.677 h | 4530
-1.34 h | 5020
-1.018 h | 7010
-0.6807 h | 7200
-0.3438 h | 7400

CCCOC(=O)c1ccc(O)cc1 [propylparaben]
concentration in plasma [ng/mL], rat [2], dosed: propylparaben, oral, male, Wistar
Conditions | 0.2504 h | 0.5008 h | 0.9984 h | 1.002 h | 2 h | 2.003 h | 4 h | 4.003 h | 297 s
3 mg/kg | 871 | 280 | – | 88.4 | 82.5 | – | – | – | 495
10 mg/kg | 3140 | 1720 | 466 | – | 271 | – | 23.6 | – | 1790
100 mg/kg | 8510 | 7830 | 4220 | – | 2980 | – | 495 | – | 8610
1000 mg/kg | 14100 | 17200 | – | 11500 | – | 9040 | – | 6390 | 15900

ClCC(Cl)Cl [1,1,2-trichloroethane]
concentration in expired air [ng/mL]
Conditions | rat [5] | rat [6]
0.1604 h | – | 149
0.3009 h | – | 215
0.4836 h | 248 | 275
0.7365 h | 321 | 258
0.9895 h | 250 | 331
1.495 h | 233 | 272
2.493 h | 201 | –
2.507 h | – | 253
3.491 h | 225 | –
3.505 h | – | 180
3.996 h | 197 | 164
4.488 h | 185 | –
4.502 h | – | 139
4.98 h | 134 | 152
6.498 h | 67.1 | 75.2
6.989 h | 42.2 | 51.8
7.481 h | 36.1 | –
7.495 h | – | 24.6
7.987 h | 21.3 | 14.7
8.985 h | 11.1 | 6.7
9.996 h | 3.53 | 5.67
10.98 h | 2.46 | 3.53
13 min | 204 | –
223 s | 110 | –

ClC=C(Cl)Cl [trichloroethene]
human [3], dosed: trichloroethene, 100 ppmv, duration: 240 min, male
Conditions | concentration in blood [ng/mL]
0.2522 h | 634
0.3977 h | 426
0.9604 h | 198
1.911 h | 112
4.055 h | 4.16

human [3], dosed: trichloroethene, 100 ppmv, duration: 240 min, male, during exposure
Conditions | concentration in blood [ng/mL]
-226 s | 1170
-175 s | 1170
-3.513 h | 588
-3.022 h | 851
-2.029 h | 1100
-1.031 h | 1040
